# KCNQ1 pot: potentiates or activates the human KCNQ1 potassium channel. P51787. CHO-K1 KCNQ1, thallium flux FluxOR fluorescence; active compounds read high. B-score at 10 µM. hit rate 0.35% among 310,000;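 active = fluorescence ratio B-score, a plate-corrected score, at least three library SD, with initial intensity B-score within 5 SD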
#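 Assay system: CHO-K1 cells stably expressing KCNQ1. Medium: assay buffer for compound exposure, DMSO matched across wells. Timing: 37 °C overnight plating, 90-min dark dye load, 20-min compound pretreatment. Signal: kinetic FluxOR fluorescence, 10 s baseline plus 110 s post-stimulus.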
# KCNK3 block: human KCNK3 channel inhibition, primary screen; B-score at 10 µM; AID 602410; O14649; CHO-KCNK3 thallium flux, FluxOR fluorescence; active compounds read low; hit rate 0.84% among 340,000;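 active = B-score under library mean minus 4 SD, starting fluorescence ratio at most library mean plus 5 SD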;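 note: more negative B-score means stronger inhibition of thallium flux through KCNK3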
# Kir21 block: inhibitors of mouse Kir2.1 inward-rectifier potassium channel. AID 1672. hit rate 0.85% among 310,000. B-score at 10 µM. P35561. HEK293-Kir2.1, FluxOR thallium flux fluorescence; active compounds read low;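 active = fluorescence ratio B-score at or below minus 3 SD of library scores, with starting-brightness B-score within 2 SD, cut at about -4.2 in these data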;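 note: channel flux triggered by added potassium and thallium sulfate stimulus; B-score of peak minus minimum fluorescence over baseline after thallium stimulus; more negative B-score means stronger Kir2.1 block with less thallium influx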
# hERG protect: compounds protecting human hERG from proarrhythmic drug block; Q12809; activation (rescue from dofetilide block), less the hit threshold, % at 10 µM; AID 1511; hit rate 0.51% among 310,000; CHO-hERG, FluxOR thallium flux, dofetilide IC70 present;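 active = activation above the mean of controls blocked by dofetilide plus 5 SD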;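 note: thallium influx through hERG after potassium depolarization seen as dye fluorescence rise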
# KCNK9 inh: human KCNK9 channel inhibition; Q9NPC2; HEK293 KCNK9, FluxOR thallium flux fluorescence; active compounds read low; B-score at 10 µM; hit rate 1.2% among 310,000; AID 488922;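 active = ratio B-score over 3 SD below the library mean, with starting fluorescence within 5 SD of its mean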;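 note: negative B-score means less thallium flux so channel inhibition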
# KCNQ1 block: human KCNQ1 channel inhibition | P51787 | CHO-K1 KCNQ1, FluxOR thallium flux fluorescence; active compounds read high | B-score at 10 µM | hit rate 1.3% among 310,000 | AID 2642;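 active = compounds whose thallium flux B-score, printed positive for inhibition, exceeds three library SD while starting fluorescence stays within three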;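 note: channel opened by potassium depolarization with thallium stimulus after 20 min compound exposure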
# KCNQ1 block val: human KCNQ1 channel inhibition, validation assay | AID 588353 | KCNQ1 cell line, FluxOR thallium flux fluorescence | hit rate 93% among 1,600 | inhibition, % at 10 µM | shares compounds with KCNQ1 block;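 active = primary screen active, with duplicate mean exceeding buffer control mean plus 3 SD of buffer wells, cut at about 28% in these data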;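 note: 0% = buffer control ratio and 100% = XE991 inhibitor control ratio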
# CHO KCNQ1 ctr: activity in parental CHO cells lacking KCNQ1; shares compounds with KCNQ1 block; parental CHO-K1, FluxOR thallium flux fluorescence ratio; active compounds read low; zero means no signal rise above baseline; fluorescence ratio (Tl flux) at 10 µM; hit rate 21% among 1,600; AID 588366;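 active = mean of duplicate thallium-flux fluorescence ratios in parental host cells more than 5 SD below the buffer control mean, cut at about 0.38 in these data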;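 note: ratio is peak minus minimum fluorescence divided by baseline fluorescence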
# KCNQ1 ephys val: confirmation of human KCNQ1 potassium channel inhibitors by electrophysiology. shares compounds with KCNQ1 block. KCNQ1-CHO cells, automated patch clamp current. calls only at 10 µM. hit rate 20% among 490;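 active = KCNQ1 current drop exceeding 3 SD of negative control wells, seen in both duplicate runs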;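 note: steady state current during a 2 s step from -80 to +40 mV; negative values mean current inhibition and positive values mean potentiation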
# KCNQ2 inh: selectivity of KCNQ1 inhibitors: inhibition of rat KCNQ2 channel; AID 651746; shares compounds with KCNQ1 block; hit rate 71% among 1,600; KCNQ2 cells, FluxOR thallium flux fluorescence; inhibition, % at 10 µM;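 active = mean percent inhibition of the KCNQ2 thallium signal more than 5 SD above the buffer-only control wells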;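 note: KCNQ2 expressed in CHO cells; 0% = buffer control wells and 100% = XE-991 inhibitor control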
# KCNQ1 KCNE1 spec: human KCNQ1/KCNE1 inhibition in KCNQ1 specificity screen; hit rate 77% among 1,600; inhibition, % at 10 µM; KCNQ1/KCNE1 cells, FluxOR thallium flux fluorescence; shares compounds with KCNQ1 block;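 active = mean percent inhibition of duplicate wells above the buffer-only control mean plus 3 SD of those controls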;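 note: 0% = buffer only wells and 100% = XE-991 inhibitor control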
# Target sequence (P51787 whole entry, looked up): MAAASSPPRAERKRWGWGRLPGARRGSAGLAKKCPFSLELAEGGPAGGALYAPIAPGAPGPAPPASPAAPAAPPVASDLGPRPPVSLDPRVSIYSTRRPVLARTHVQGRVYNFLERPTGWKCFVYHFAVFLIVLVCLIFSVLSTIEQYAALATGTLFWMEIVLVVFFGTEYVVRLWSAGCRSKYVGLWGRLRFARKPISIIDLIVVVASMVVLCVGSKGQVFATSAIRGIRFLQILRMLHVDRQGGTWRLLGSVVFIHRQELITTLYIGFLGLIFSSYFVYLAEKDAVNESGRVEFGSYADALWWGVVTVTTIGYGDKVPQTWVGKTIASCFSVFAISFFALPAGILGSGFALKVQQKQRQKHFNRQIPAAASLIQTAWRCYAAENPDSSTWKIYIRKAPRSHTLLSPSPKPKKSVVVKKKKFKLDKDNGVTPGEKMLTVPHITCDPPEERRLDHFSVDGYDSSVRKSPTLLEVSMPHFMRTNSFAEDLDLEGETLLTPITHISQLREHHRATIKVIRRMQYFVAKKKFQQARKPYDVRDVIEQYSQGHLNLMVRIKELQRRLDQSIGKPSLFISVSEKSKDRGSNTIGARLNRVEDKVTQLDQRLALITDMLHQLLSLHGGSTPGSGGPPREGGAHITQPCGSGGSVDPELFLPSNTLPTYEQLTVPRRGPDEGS
# Active calls of the source: *; i = inactive; . = no result given; + = active, no number. An excerpt weighted towards active compounds, which were near 3.7% of everything screened.
SMILES,KCNQ1 pot,KCNK3 block,Kir21 block,hERG protect,KCNK9 inh,KCNQ1 block,KCNQ1 block val,CHO KCNQ1 ctr,KCNQ2 inh,KCNQ1 KCNE1 spec,others
COc1cccc(N2CCc3c(C)nc4ccc(Cl)cc4c32)c1,i,i,-14*,-22,i,6*,102*,0.38,98%*,77%*,KCNQ1 ephys val=+
COc1ccc(-c2csc3ncnc(N4CCN(S(=O)(=O)c5cccs5)CC4)c23)cc1,i,i,0.14,-21,i,8*,84*,0.43,100%*,76%*,
CCN(CC)CCN(C(=O)c1ccc2c(c1)CCCC2)c1nc2ccc(F)cc2s1,i,i,1.1,-25,i,i,.,.,.,.,
COc1cccc(C(NC(C)=O)c2ccc3cccnc3c2O)c1 (stereo unspecified),i,i,3,1,i,i,.,.,.,.,
CCc1oc2ccccc2c1C(=O)c1cc(Br)c(O)c(Br)c1,i,i,-1.2,-28,i,9*,77*,0.5,i,43%*,
O=C(CSc1nncc2ccccc12)N1CCOCC1,i,i,0.05,-12,i,i,.,.,.,.,
S=c1[nH]nc(-c2ccccc2Cl)n1Cc1ccccc1,i,i,-2,-10,i,i,.,.,.,.,
Oc1c(C=Nc2cccc3cccnc23)sc2ccccc12,i,.,0.68,-18,-8.1*,10*,88*,0.36*,i,134%*,
CCc1ccc(NC(=O)c2cnc(N3CCN(c4ccccn4)CC3)c3ccccc23)cc1,i,i,0.55,-27,i,8*,89*,0.37*,104%*,141%*,
CC1Cc2ccccc2N1C(=O)Cn1cc([N+](=O)[O-])cn1 (stereo unspecified),i,i,0.68,-5,i,i,.,.,.,.,
Cc1cc(C)nc(NC(=O)c2ccc(COc3ccccc3Cl)cc2)c1,i,i,-0.2,-6,i,8*,103*,0.45,106%*,123%*,KCNQ1 ephys val=i
COC(=O)c1cccc(NC(=S)Nc2ccc(Cl)c(Cl)c2)c1,i,i,0.07,-22,i,8*,168*,0.5,i,i,KCNQ1 ephys val=i
Clc1ccc2[nH]c3c(NCC4CCCO4)ncnc3c2c1 (stereo unspecified),i,.,1,-29,i,8*,106*,0.49,90%*,i,KCNQ1 ephys val=+
FC(F)(F)c1cccc(CNC(=S)Nc2ccccc2)c1,i,i,0.75,-13,i,8*,46*,0.49,82%*,i,
CC(=O)Nc1ccc(C23CC4CC(CC(C4)C2)C3)cc1,i,i,-0.1,-13,i,i,.,.,.,.,
CCCCOc1ccc(C2OC34CCCCC3C(C#N)(C#N)C2(C#N)C(=N)O4)cc1 (stereo unspecified),i,i,-0.03,-15,i,i,.,.,.,.,
COc1ccc(C(=O)NC(CC(=O)O)c2cc([N+](=O)[O-])ccc2Cl)cc1 (stereo unspecified),i,i,1.9,-4,i,i,.,.,.,.,
CC1CC(C)CN(C(=O)C(NS(=O)(=O)c2ccc(Br)s2)c2ccccc2)C1 (stereo unspecified),i,i,-0.66,-12,i,i,.,.,.,.,
CC(=O)c1c(C)[nH]c(C(=O)OCc2nnc(-c3ccc([N+](=O)[O-])cc3)o2)c1C,.,i,.,.,.,.,.,.,.,.,
Cc1cccc2nc(-c3cccnc3)c(Nc3ccccc3)n12,i,i,-1.2,0,i,i,.,.,.,.,
COc1ccc(NC(=O)CSc2nnc(-c3cccs3)n2N)cc1S(N)(=O)=O,.,i,.,.,.,.,.,.,.,.,
CCC(O)C1CCN(C(=O)c2cc(COc3ccc4ncccc4c3)on2)CC1 (stereo unspecified),i,i,-0.3,-15,i,8*,58*,0.48,100%*,i,
N#Cc1cc2c(nc1SCC1COc3ccccc3O1)CCC2 (stereo unspecified),i,i,0,-5,i,8*,106*,0.39,99%*,124%*,
CCOC(=O)c1c(NC(=O)CSc2nc3ccccc3o2)sc(C(C)=O)c1C,i,i,-0.89,-29,i,8*,130*,0.43,108%*,112%*,KCNQ1 ephys val=i
Cc1ccc(NC(=O)CN2C(=O)NC(C)(C3CC3)C2=O)cc1S(=O)(=O)N1CCCCC1 (stereo unspecified),.,i,.,.,.,.,.,.,.,.,
SMILES,KCNQ1 pot,KCNK3 block,Kir21 block,hERG protect,KCNK9 inh,KCNQ1 block,KCNQ1 block val,CHO KCNQ1 ctr,KCNQ2 inh,KCNQ1 KCNE1 spec,others
CCCn1c(-c2ccc[nH]c2=O)nc2cc(C)c(C)cc21,i,i,-0.07,-7,i,i,.,.,.,.,
Cc1ccc(S(=O)(=O)Nc2ncnc3sc(C)c(C)c23)cc1,.,i,.,.,.,.,.,.,.,.,
NC(=O)C1CCN(C(=O)C2CCN(S(=O)(=O)c3ccccc3)CC2)CC1,i,i,-0.66,-6,i,i,.,.,.,.,
Cc1nn(-c2ccc(Cl)cc2Cl)c(=O)c2ccccc12,i,i,-0.42,1,i,i,.,.,.,.,
CCCn1c(SCC(=O)Nc2nonc2C)nnc1-c1ccoc1C,i,i,-0.03,-6,i,i,.,.,.,.,
CC(C)OC(=O)CSc1nc2c(c(C3CC=CCC3)c1C#N)CCC2 (stereo unspecified),i,i,-1,-8,i,10*,96*,0.38*,132%*,106%*,
COc1ccc(Nc2nc(NC(C)(C)C)nc(N3CCCC3)n2)c(OC)c1,i,i,-0.26,-15,i,8*,144*,0.32*,i,+,
CN(C)C(=O)c1ccccc1Sc1ccc(Cl)cc1Cl,i,i,-4.2,-12,i,i,.,.,.,.,
O=C(CCc1ccccc1)Nc1cc(Cl)ccc1O,i,i,-0.57,-8,i,9*,63*,0.47,i,90%*,
CC(NC(=O)C1CCN(C(=O)c2ccc(F)cc2)CC1)c1ccc(-n2ccnc2)cc1 (stereo unspecified),.,i,.,.,.,.,.,.,.,.,
CC(=O)c1c(N2CCOCC2)nc2ccc(Br)cc2c1-c1ccccc1,i,i,0.28,-15,i,10*,100*,0.42,119%*,101%*,KCNQ1 ephys val=i

# Bioassay records from PubChem BioAssay.
